Only some compounds are listed: those with a hit (about 2.2% of all), similar ones and a draw of the others.
Jurkat NFkB inh: inhibitors of the PMA/ionomycin-induced NF-kB reporter in Jurkat cells; 0.53% of 330,000 active; inhibition, % at 4 µM; PMA/ionomycin-induced NF-kB luciferase reporter, luminescence; in the data active = inhibition above about 50%
NR2E3 ag-1: activates human photoreceptor nuclear receptor NR2E3. Q9Y5X4. inhibition of corepressor binding, % at 4.78 µM. 0.12% of 320,000 active. GST-NR2E3/biotin-RetCOR TR-FRET, 1536-well;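 active = percent inhibition above the cutoff of mean plus 3 SD of all tested compounds, set per screening campaign, cut at about 20% in these data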;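 also: 0% = DMSO wells and 100% = biotin wells as full block of FRET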
Target sequence (Q9Y5X4 whole entry, looked up): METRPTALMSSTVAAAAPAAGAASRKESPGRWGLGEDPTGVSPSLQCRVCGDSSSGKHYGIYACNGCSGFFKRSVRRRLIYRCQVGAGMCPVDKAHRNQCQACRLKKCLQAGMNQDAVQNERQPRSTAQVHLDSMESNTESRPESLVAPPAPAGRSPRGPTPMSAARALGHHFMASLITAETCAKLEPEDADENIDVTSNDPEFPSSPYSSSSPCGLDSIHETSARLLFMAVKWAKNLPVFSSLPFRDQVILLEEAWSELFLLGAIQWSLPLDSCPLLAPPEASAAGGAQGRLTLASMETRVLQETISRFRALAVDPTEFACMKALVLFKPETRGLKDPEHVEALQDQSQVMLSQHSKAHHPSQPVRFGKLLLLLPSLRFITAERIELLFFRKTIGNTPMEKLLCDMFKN
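Test system: GST-NR2E3 and biotin-RetCOR proteins | Quantity: 1.35 nM GST-tagged NR2E3 final | Medium: Tris pH 7.5 | Also added: 7 nM biotin-RetCOR | Dosing: Compound at 4.8 µM, single dose | Timing: 5 h at 4 °C | Detection: Time-resolved FRET | Read-out basis: Percent inhibition | Benchmarks: Biotin wells as high control, 0.6% DMSO wells as low control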
NR2E3 ag-2: agonists of human NR2E3 nuclear receptor. Q9Y5X4. CHO-S Gal4-NCOR/VP16-NR2E3 two-hybrid, luciferase. inhibition of corepressor binding, % at 3.98 µM. 0.35% of 360,000 active;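 active = inhibition above the mean of all tested compounds plus 3 SD, cut at about 70% in these data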;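 also: 0% = DMSO with NR2E3 transfected cells and 100% = cells lacking NR2E3 construct; higher means lower luciferase signal from less NR2E3 corepressor binding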
miR-122 sensor: blocks miR-122 activity in Huh7 sensor cells; 0.3% of 340,000 active; Huh7 miR-122 Renilla luciferase sensor, 48 h; neutral wells = 0, positive control = 100; AID 602342; activation (reporter increase), % at 12.5 µM;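 active = mean replicate activation score at least 90 and every replicate individually at or above 90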;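 also: higher luciferase means less miR-122 activity so hits act as miR-122 inhibitors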
697 NFkB inh: inhibitors of the PMA/ionomycin-induced NF-kB reporter in 697 B cells; 0.33% of 330,000 active; 697 B-cell NF-kB luciferase reporter, 16 h; inhibition, % at 4 µM; in the data active = inhibition above about 35%
FGF22 binding: FGF22 (human) thermal shift binding; 1.5% of 340,000 active; AID 651658; Q9HCT0; activity (Tm shift, normalised), % at 9.99 µM; recombinant FGF22 thermal shift, SYPRO orange fluorescence; percent of sucrose octasulfate shift, DMSO zero;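 active = mean Tm shift, scaled 0 neutral to 100 positive control, at about 1.3% or above, every replicate too, limit read from the data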
NR2E3 ag conf: confirmation of human NR2E3 agonists. shares compounds with NR2E3 ag-2. CHO-S mammalian two-hybrid NR2E3-NCOR, luciferase luminescence. inhibition, % at 3.98 µM. 51% of 2,300 active. AID 624378;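 active = average inhibition above a cutoff equal to the mean inhibition of all tested compounds plus one SD, cut at about 70% in these data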;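 also: 0% = DMSO in NR2E3 cells and 100% = DMSO in cells lacking NR2E3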
VP16 counter: GAL4-VP16 reporter inhibition in NR2E3 agonist counterscreen. shares compounds with NR2E3 ag-2. CHO-S GAL4-VP16 luciferase reporter, luminescence. inhibition, % at 3.98 µM. 29% of 2,300 active. AID 624379;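 active = mean inhibition above a cutoff equal to the average over all tested compounds plus one standard deviation, cut at about 70% in these data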;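 also: luciferase from a UAS reporter driven by GAL4-VP16 transactivation; 0% = DMSO with VP16-transfected cells and 100% = DMSO with cells lacking VP16; higher means less reporter light so more repression of VP16 activity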
* hit, by the source's call; · = not tested or not shown; [ ] = dose if it differs, or a comment.

SMILES	Jurkat NFkB inh	NR2E3 ag-1	NR2E3 ag-2	miR-122 sensor	697 NFkB inh	FGF22 binding	NR2E3 ag conf	VP16 counter
O=C(CSc1nnnn1-c1ccc2c(c1)OCCO2)Nc1nc2c(s1)CCCC2	-23.6	2.8	95.7*	-3.7	-1.1	0.1	98.5*	4.9
CO[C@H]1CN(C)C(=O)c2cc(NC(=O)c3cc(C)on3)ccc2OC[C@H](C)N(CC2CC2)C[C@H]1C	·	·	·	·	·	0.1	·	·
N#Cc1c(NC(=O)c2cccnc2)sc2c1CCC2	-3.7	-0.9	-127.4	7.8	-49.0	·	·	·
CN(C(=O)C(C)(C)C)c1ccc(OCC(=O)N2CCc3ccccc3C2)cc1	33.3	-4.3	75.9*	·	-17.5	-0.3	62.4	62.7
COc1ccc(/C=C(\C#N)C(=O)OCC(=O)NCc2ccco2)cc1	-1.1	-2.5	3.1	-5.2	-7.6	-0.2	·	·
O=C(NCCC1=CCCCC1)c1ccc(Cl)c(S(=O)(=O)N2CCCCC2)c1	5.6	-1.1	51.3	-1.5	-32.8	-0.1	20.8	-2.6
C=C[C@]1(C)C=C2C(=O)[C@@]3(O)OC(=O)[C@@]4(CCCC(C)(C)[C@H]34)[C@@]2(O)CC1	·	·	91.9*	6.7	·	-0.1	90.9*	62.8
C[C@@H]1CCCCO[C@@H](CN(C)C(=O)Nc2ccc(C(F)(F)F)cc2)[C@@H](C)CN([C@H](C)CO)C(=O)c2cc(NC(=O)Nc3ccc(F)cc3)ccc2O1	·	·	·	·	·	-0.1	·	·
COC(=O)Cc1c(C)c2ccc(OC3CCCCC3=O)c(C)c2oc1=O (centres undefined)	4.2	0.2	72.0*	9.5	-35.2	0.0	40.0	42.0
CCOC(=O)C(=O)NNc1ccc(F)cc1	1.7	-0.3	65.2	5.6	14.6	-0.1	11.6	-4.5
COc1ccc(CNC(=O)COc2ccc(S(=O)(=O)N3CCOCC3)cc2)cc1	16.9	-2.2	6.6	-5.6	-7.6	-0.1	·	·
CC(=O)Oc1c(I)cc(I)cc1C(=O)Nc1ccc(Cl)cc1	-4.9	2.0	105.5*	7.6	-38.6	0.0	99.0*	87.5*
Fc1ccc(Nc2nc(NCc3ccccc3)nc3ccsc23)cc1	·	·	54.6	10.9	·	0.0	59.4	41.0
COc1ccc2c3c(n(C)c2c1)[C@H](CO)N(C(=O)CN(C)C)CC31CCN(Cc2nccs2)CC1	·	·	·	·	·	-0.1	·	·
Cc1cc(CN(C)C(=O)c2cc(COc3ccc4ncccc4c3)on2)on1	36.9	-0.3	48.5	-35.1	-41.2	0.0	73.2*	63.2
C[C@@H]1CN([C@@H](C)CO)C(=O)c2cc(C#CCc3ccccc3)cnc2O[C@H]1CN(C)C(=O)C1CCOCC1	·	·	·	·	·	-0.3	·	·
Cc1cccc(C)c1NC(=O)CSc1nnc([C@@H]2CCCN2C(=O)OC(C)(C)C)o1	7.9	1.5	-1.0	-8.4	22.3	·	·	·
CS(=O)(=O)N(CC(=O)Nc1ccc(S(=O)(=O)N2CCCC2)cc1)c1ccccc1F	-1.5	-1.6	-2.3	-3.6	3.6	·	·	·
CCCC(=O)c1ccc(N2CCN(C(=O)c3ccccc3Br)CC2)c(F)c1	9.2	0.5	83.6*	2.5	-5.0	·	73.7*	67.7
COc1cc(-c2coc3c(C(=O)NCc4ccc(OC)c(OC)c4)cccc23)ccc1O	·	·	52.8	11.5	·	-0.2	60.9	30.0
CC(C)c1cc2c(c(O)c1O)[C@@]13CCCC(C)(C)C1CC2OC3=O (some centres undefined)	0.0	1.8	85.0*	1.3	17.3	-0.1	92.5*	-4.8
O=c1c2c([nH]n1-c1ccccc1)C[C@@H](C1CCCCC1)O[C@H]2c1ccc(F)cc1	·	·	57.0	·	·	·	10.0	-17.5
N#CCc1ccc(NC(=O)/C=C/c2ccc([N+](=O)[O-])o2)cc1	·	·	49.8	-23.5	·	·	61.0	30.6
Cc1ccc(OCc2ccc(C(=O)Nc3c(C)nn(Cc4c(F)c(F)c(F)c(F)c4F)c3C)o2)c([N+](=O)[O-])c1	23.9	-2.9	51.1	-9.9	-8.4	·	39.6	53.4
C[C@@H]1CN([C@H](C)CO)C(=O)c2cc(-c3ccncc3)cnc2O[C@H]1CN(C)C(=O)Cc1cccnc1	·	·	·	6.4[16.7 µM]	·	-0.2	·	·
O=S(=O)(c1cccc2cccnc12)N1CCc2ccccc21	-0.2	-3.4	-24.3	1.3	3.6	·	·	·

Bioassay records deposited in PubChem by several laboratories.
